# Screens from PubChem.
# Vif imaging = blocks HIV Vif function; HEK293T cells, Vif self-association by quenched fluorescence, imaging, 24 h; inhibition, % at 7.49 µM; 340,000 compounds, 0.35% hits; AID 602346; in the data active = inhibition above about 50%, passing the limit was not always enough
# Statin myotox sup = suppression of simvastatin myotoxicity; C2C12 myotubes + simvastatin, ATP luminescence, 48 h; scaled: DMSO 0, geranylgeraniol control 100; rescue of ATP level, % at 7.49 µM; 330,000 compounds, 0.78% hits; AID 602340;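 active = mean ATP rescue above about 67%, or every replicate alone reaching that limit, limit read from the data, passing the limit was not always enough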;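 also: myotubes were challenged with 10 µM simvastatin during compound exposure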
# SR-BI DiI-HDL act = SR-BI HDL lipid transfer activation; CHO ldlA[mSR-BI] cells, DiI-HDL uptake fluorescence, 3 h; 100 = double the neutral-control signal; activation, % at 12.5 µM; 320,000 compounds, 0.096% hits; AID 504775;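 active = mean replicate activation of at least 60% and every replicate at or above 60%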
#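 Assay system: LDL receptor-deficient CHO ldlA cells overexpressing murine SR-BI / Medium: BSA-supplemented, HEPES-buffered Ham's F12, pH 7.4 / Probe or stimulus: DiI-labelled HDL at 10 µg/mL final / Timing: compound with DiI-HDL co-incubation, 3 h at 37 °C / Technique: bottom-read cell fluorescence after medium removal, ex 550/em 595 nm / Measure: HDL uptake via cellular fluorescence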
# SR-BI HDL uptake = blocks mouse SR-BI lipid uptake from DiI-HDL; 320,000 compounds, 0.96% hits; ldlA[mSR-BI] CHO cells, DiI-HDL uptake fluorescence, 3 h; inhibition, % at 12.5 µM; Q61009;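 active = mean replicate inhibition of at least 70% and a set share of replicates each scoring 70 or more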
# Target sequence (Q61009 whole entry, looked up): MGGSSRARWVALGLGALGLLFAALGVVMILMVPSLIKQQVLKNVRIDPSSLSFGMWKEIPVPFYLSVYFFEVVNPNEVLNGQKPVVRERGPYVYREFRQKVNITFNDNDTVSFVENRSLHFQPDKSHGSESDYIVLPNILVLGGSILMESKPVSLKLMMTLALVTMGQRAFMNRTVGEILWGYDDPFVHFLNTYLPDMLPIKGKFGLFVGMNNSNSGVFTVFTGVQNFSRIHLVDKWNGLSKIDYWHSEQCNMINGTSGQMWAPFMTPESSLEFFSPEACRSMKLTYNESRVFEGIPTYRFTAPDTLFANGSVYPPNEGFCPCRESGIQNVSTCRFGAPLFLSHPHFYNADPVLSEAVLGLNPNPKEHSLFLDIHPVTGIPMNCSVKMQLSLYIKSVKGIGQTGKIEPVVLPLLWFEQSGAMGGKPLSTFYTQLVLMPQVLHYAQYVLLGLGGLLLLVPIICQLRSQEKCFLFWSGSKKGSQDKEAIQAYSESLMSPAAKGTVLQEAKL
# Hits are given with their value; n = inactive; x = no result shown. In the library only some 1.7% were active in any assay of this set; here they are far more common.
SMILES,Vif imaging,Statin myotox sup,SR-BI DiI-HDL act,SR-BI HDL uptake
O=C(/C=C/c1ccccc1)Nc1ncn[nH]1,59,x,n,n
FC(F)Oc1ccc(/C=N/c2c(-c3ccc(OC(F)F)cc3)nc3n2CCS3)cc1,n,n,n,73.7
CC1CC(C)CN(C(=O)Cn2c(=O)n(CCCCC(=O)NC3CCCC3)c(=O)c3ccccc32)C1 (configuration not stated),n,x,n,n
C[C@H]1CN([C@@H](C)CO)C(=O)c2cc(NC(=O)Nc3ccc4c(c3)OCO4)ccc2O[C@@H]1CN(C)C(=O)Nc1ccc(C(F)(F)F)cc1,x,90.9,x,x
O=C(Nc1ccccc1)N1CCN(c2ccccn2)CC1,n,n,n,n
CC1CCN(CC(O)COc2ccc(OCC(O)CN3CCC(C)CC3)cc2)CC1 (configuration not stated),n,n,n,n
CCc1ccc(NC(=O)Cn2c(=O)n(CCCC(=O)NCc3ccco3)c(=O)c3ccccc32)cc1,n,x,n,n
C[C@H]1CN([C@@H](C)CO)S(=O)(=O)c2ccc(C3=CCCCC3)cc2O[C@@H]1CN(C)C(=O)c1ccc(F)cc1,x,n,x,x
Cc1c(C(=O)N/N=C/c2c(O)ccc3ccccc23)nnn1-c1nonc1N,n,n,n,n
O=C(c1ccccc1)N1CCN(C(=O)C2CC2)CC1,n,n,n,n
COc1ccc(Cc2nc(C(=O)NCc3ccccc3OC)cs2)cc1,n,n,n,n
COc1ccc(NC(=O)Nc2ccc3c(c2)C(=O)N([C@H](C)CO)C[C@@H](C)[C@@H](CN(C)C(=O)C2CCCCC2)OCCCC[C@H](C)O3)cc1,x,n,x,x
CSc1nc2ccccc2cc1/C=C(\C#N)c1cccc(Cl)c1,63,n,n,n
Cc1ccc(S(=O)(=O)NC2=C(N3CCN(Cc4ccccc4)CC3)C(=O)c3ccccc3C2=O)cc1,n,x,n,n
O=C(C[C@H]1C[C@H]2c3cc(NC(=O)Cc4ccncc4)ccc3O[C@H]2[C@H](CO)O1)NCCN1CCCCC1,x,n,x,x
CN(C)c1ccc(/C=N/NC(=O)c2ccc(CN3CCOCC3)cc2)cc1Br,n,x,n,84
Cc1ccc(C(=O)Nc2cccc(C(=O)N/N=C/c3ccc(F)cc3)c2)cc1,n,n,n,76
Cc1ccc(OCCOCCN(C)C)c(Cl)c1,n,x,63.9,n
CN(C)CC(=O)Nc1ccc2c(c1)[C@H]1C[C@H](CC(=O)NCCc3ccccc3)O[C@H](CO)[C@H]1O2,x,n,x,x
COc1ccc(NC(=O)Nc2ccc3c(c2)C(=O)N([C@@H](C)CO)C[C@@H](C)[C@H](CN(C)C(=O)C2CCCCC2)OCCCC[C@@H](C)O3)cc1,x,n,x,x
Cc1ccc(CCNC(=O)C2CCCN(c3ncnc4c3nc3n4CCCCC3)C2)cc1 (configuration not stated),n,n,n,n
O=c1[nH]c(C2CCN(S(=O)(=O)c3ccc4c(c3)OCCO4)CC2)nc2c1nnn2Cc1ccc(F)cc1,n,n,94,n
COc1ccc(S(=O)(=O)N(C)C[C@@H]2Oc3ccc(NC(=O)NC4CCCCC4)cc3CC(=O)N([C@@H](C)CO)C[C@@H]2C)cc1,x,n,x,x
COc1ccc(C(=O)NC(=S)Nc2cc3oc4ccccc4c3cc2OC)cc1,n,x,n,n
CC(NC(=O)C12CC3CC(CC(C3)C1)C2)C(=O)N/N=C/C1=C(N2CCOCC2)C(=C\c2cccc([N+](=O)[O-])c2)/CC1 (configuration not stated),n,x,n,n
SMILES,Vif imaging,Statin myotox sup,SR-BI DiI-HDL act,SR-BI HDL uptake
COc1cc(C(=O)Nc2ccc(N3CCOCC3)cc2)ccc1OCc1c(C)noc1C,n,n,n,n
COc1ccccc1/C=N/NC(=O)c1cccc(NC(=O)c2ccccc2C)c1,n,n,n,75
O=C(COC(=O)COc1ccccc1)Nc1ccc(Br)cc1Br,n,n,n,n
CC(Oc1ccc2ccc(=O)oc2c1)C(=O)NCCCn1ccnc1 (configuration not stated),n,96.0,n,n
COc1cccc(C(C(=O)NC(C)(C)C)N(C(=O)CCC(=O)Nc2cc(C)on2)C(C)(C)C)c1OC (configuration not stated),n,67,n,n
O=C(CSc1nnc(COc2ccc(Cl)cc2)o1)N1CCCC1,n,n,n,n
O=[N+]([O-])c1ccc(Sc2cccc[n+]2[O-])c2nonc12,77,x,n,n
C[C@@H]1CN([C@@H](C)CO)C(=O)c2cccc(NS(C)(=O)=O)c2O[C@@H]1CN(C)Cc1ccc2c(c1)OCO2,x,n,x,x
CNc1sc(C(=O)c2ccc(F)cc2)c(N)c1-c1nc2ccccc2s1,n,n,n,90.0
COc1cccc(CN(C)CC(=O)Nc2cc3oc4ccccc4c3cc2OC)c1,n,x,n,78
CCOc1ccc(S(=O)(=O)NN)cc1,n,96,n,n
COc1ccc(Nc2cc(C(=O)N3CCc4ccccc4C3)c3ccccc3n2)c(OC)c1,n,n,n,78.5
C[C@H]1CN([C@@H](C)CO)C(=O)c2cc(NC(=O)C3CC3)ccc2O[C@H]1CN(C)Cc1ccc(C(F)(F)F)cc1,x,n,x,x
COc1ccc(NC(=O)Nc2ccc3c(c2)C(=O)N([C@@H](C)CO)C[C@H](C)[C@H](CN(C)C(=O)C2CCCCC2)OCCCC[C@H](C)O3)cc1,x,79,x,x
CCC(=O)N1C[C@H](C)[C@H](OC)CN(C)C(=O)c2cc(NC(=O)Nc3ccc(Cl)cc3)ccc2OC[C@@H]1C,x,n,x,x
COc1ccc(CN(C)C[C@@H]2OCc3cn(nn3)CCCC(=O)N([C@H](C)CO)C[C@@H]2C)cc1,x,n,x,x
COc1cc(NC(=O)Cc2ccccc2)c(C(=O)O)cc1OC,n,x,n,n
COc1ccc(NC(=O)Nc2ccc3c(c2)CC(=O)N([C@H](C)CO)C[C@H](C)[C@H](CN(C)Cc2ccccc2)O3)cc1,x,n,x,x
Cc1ccc(C(=O)N/N=C/c2c(O)ccc3ccccc23)cn1,n,n,n,93
COc1ccc(S(=O)(=O)Nc2ccc3c(c2)C(=O)N([C@@H](C)CO)C[C@H](C)[C@@H](CN(C)C(=O)Nc2c(C)noc2C)OCCCC[C@H](C)O3)cc1,x,n,x,x
CCN(CC)S(=O)(=O)c1ccc2oc(C(=O)Nc3ccc(OC)cc3OC)c(C)c2c1,n,n,n,76.6
O=C(COC(=O)c1cc([N+](=O)[O-])ccc1N1CCOCC1)Nc1cc(F)ccc1F,n,n,n,85
